Assay results taken from ChEMBL document CHEMBL6182834, “Dual EGFR and telomerase inhibitory potential of new triazole tethered Schiff bases endowed with apoptosis: design, synthesis, and biological assessments” (RSC Med Chem, 2025).

Legend:
HeLa = test: Antiproliferative activity against human HeLa cells assessed as growth inhibition at 100 ug/mL incubated for 48 hrs by SRB assay relative to control; assay type: functional; conditions: read-out: GI
Summary of the method: (§1)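 SRB assay: cells seeded at 3×10^3/well, allowed 24 h to attach, then exposed to 100 µg/mL for 48 h, three wells per concentration, DMSO 1% v/v vehicle control. Cells fixed with 20% trichloroacetic acid and stained with 0.4% SRB, then OD read at 570 nm. Survival fraction taken as treated OD/control OD.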

HCT-116 [1] = test: Antiproliferative activity against human HCT-116 cells assessed as growth inhibition at 100 ug/mL incubated for 48 hrs by SRB assay relative to control; assay type: functional; conditions: read-out: GI; summary of the method: as §1
[2] = Cytotoxicity against HSF cells assessed as growth inhibition at 100 ug/mL incubated for 48 hrs by SRB assay relative to control; assay type: toxicity, cell-based; conditions: human, at 100 µg/mL, read-out: GI; summary of the method: as §1
FaDu = test: Antiproliferative activity against human FaDu cells assessed as growth inhibition at 100 ug/mL incubated for 48 hrs by SRB assay relative to control; assay type: functional; conditions: read-out: GI; summary of the method: as §1
[3] = Antiproliferative activity against human HNO 97 cell line assessed as growth inhibition at 100 ug/mL incubated for 48 hrs by SRB assay relative to control; assay type: functional; conditions: read-out: GI; summary of the method: as §1
Huh-7 = test: Antiproliferative activity against human Huh-7 cells assessed as growth inhibition at 100 ug/mL incubated for 48 hrs by SRB assay relative to control; assay type: functional; conditions: read-out: GI; summary of the method: as §1
A-375 [4] = test: Antiproliferative activity against human A-375 cells assessed as growth inhibition at 100 ug/mL incubated for 48 hrs by SRB assay relative to control; assay type: functional; conditions: read-out: GI; summary of the method: as §1
MG-63 = test: Antiproliferative activity against human MG-63 cells assessed as growth inhibition at 100 ug/mL incubated for 48 hrs by SRB assay relative to control; assay type: functional; conditions: read-out: GI; summary of the method: as §1
MDA-MB-468 = test: Antiproliferative activity against human MDA-MB-468 cells assessed as growth inhibition at 100 ug/mL incubated for 48 hrs by SRB assay relative to control; assay type: functional; conditions: read-out: GI; summary of the method: as §1
HepG2 [5] = test: Antiproliferative activity against human HepG2 cells assessed as growth inhibition at 100 ug/mL incubated for 48 hrs by SRB assay relative to control; assay type: functional; conditions: read-out: GI; summary of the method: as §1
[6] = Cytotoxicity against human oral epithelial cells (OEC) assessed as growth inhibition at 100 ug/mL incubated for 48 hrs by SRB assay relative to control; assay type: toxicity, cell-based, Oral epithelial cell; conditions: at 100 µg/mL, read-out: GI; summary of the method: as §1
Caco-2 = test: Antiproliferative activity against human Caco-2 cells assessed as growth inhibition at 100 ug/mL incubated for 48 hrs by SRB assay relative to control; assay type: functional; conditions: read-out: GI; summary of the method: as §1
MCF7 = test: Antiproliferative activity against human MCF7 cells assessed as growth inhibition at 100 ug/mL incubated for 48 hrs by SRB assay relative to control; assay type: functional; conditions: read-out: GI; summary of the method: as §1
HCT-116 [7] = test: Cytotoxicity against human HCT-116 cells assessed as inhibition of cell growth incubated for 48 hrs by SRB assay; assay type: functional, cell-based; conditions: HCT-116, 48 h
Summary of the method: (§2)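 Cells plated at 3×10^3/well and left 24 h to attach. Treated at 12.5, 25, 50 and 62.5 µg/mL for 48 h, three wells per concentration, with DMSO (1% v/v) vehicle control. Fixed with 20% TCA, stained with 0.4% SRB, OD read at 570 nm. Survival fraction = treated OD/control OD. IC50 from sigmoidal dose-response curve fitting.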

HepG2 [8] = test: Cytotoxicity against human HepG2 cells assessed as inhibition of cell growth incubated for 48 hrs by SRB assay; assay type: functional, cell-based; conditions: HepG2, 48 h; summary of the method: as §2
[9] = Cytotoxicity against human HNO 97 cell line assessed as inhibition of cell growth incubated for 48 hrs by SRB assay; assay type: functional, cell-based; conditions: HNO 97, 48 h; summary of the method: as §2
A-375 [10] = test: Cytotoxicity against human A-375 cells assessed as inhibition of cell growth incubated for 48 hrs by SRB assay; assay type: functional, cell-based; conditions: A-375, 48 h; summary of the method: as §2

Compound	inhibition of growth at 100 µg/mL (HeLa) [%]	inhibition of growth at 100 µg/mL (HCT-116 [1]) [%]	inhibition at 48 h, 100 ug/mL [2] [%]	inhibition of growth at 100 µg/mL (FaDu) [%]	inhibition of growth at 100 µg/mL [3] [%]	inhibition of growth at 100 µg/mL (Huh-7) [%]	inhibition of growth at 100 µg/mL (A-375 [4]) [%]	inhibition of growth at 100 µg/mL (MG-63) [%]	inhibition of growth at 100 µg/mL (MDA-MB-468) [%]	inhibition of growth at 100 µg/mL (HepG2 [5]) [%]	inhibition at 48 h, 100 ug/mL [6] [%]	inhibition of growth at 100 µg/mL (Caco-2) [%]	inhibition of growth at 100 µg/mL (MCF7) [%]	IC50 (HCT-116 [7]) [µM]	IC50 (HepG2 [8]) [µM]	IC50 [9] [µM]	IC50 (A-375 [10]) [µM]
COc1ccc(/C=N/NC(=O)c2nnn(-c3ccc(Br)cc3)c2C)cc1OC	65	63	20	69	86	53	77	42	54	59	28	40	86	–	–	–	–
COc1cc(/C=N/NC(=O)c2nnn(-c3ccc(Cl)cc3)c2C)cc(OC)c1OC	42	64	34	69	74	78	63	38	59	43	25	53	50	–	–	–	–
COc1cc(/C=N/NC(=O)c2nnn(-c3ccc([N+](=O)[O-])cc3)c2C)cc(OC)c1OC	29	35	28	70	68	74	50	40	70	44	39	60	49	–	–	–	–
COc1cc(/C=N/NC(=O)c2nnn(-c3ccc(Br)cc3)c2C)cc(OC)c1OC	60	82	51	73	68	75	60	67	76	76	52	64	72	–	–	–	–
COc1cccc(/C=N/NC(=O)c2nnn(-c3ccc(F)cc3)c2C)c1OC	45	64	9	70	69	68	71	42	52	49	13	36	78	–	–	–	–
COc1ccc(/C=N/NC(=O)c2nnn(-c3ccc(F)cc3)c2C)cc1OC	78	81	21	89	84	65	82	84	65	81	33	49	87	–	–	–	–
Cc1c(C(=O)N/N=C/c2ccccc2)nnn1-c1ccc(F)cc1	52	74	14	70	74	37	42	68	44	54	16	20	80	–	–	–	–
Cc1c(C(=O)N/N=C/c2ccccc2)nnn1-c1ccc(Br)cc1	79	87	4	83	89	67	72	75	65	72	23	37	87	16.9	–	–	–
COc1cccc(/C=N/NC(=O)c2nnn(-c3ccc(Br)cc3)c2C)c1OC	68	69	35	79	77	70	73	63	63	69	19	47	60	–	–	–	–
COc1cccc(/C=N/NC(=O)c2nnn(-c3ccc([N+](=O)[O-])cc3)c2C)c1OC	52	56	19	56	54	56	75	44	56	56	36	32	63	–	–	–	–
COc1cc(/C=N/NC(=O)c2nnn(-c3ccc(F)cc3)c2C)cc(OC)c1OC	56	73	38	72	79	75	85	63	72	79	32	58	68	18.8	35.7	15.7	13.2
COc1cccc2c1C(=O)c1c(O)c3c(c(O)c1C2=O)C[C@@](O)(C(=O)CO)C[C@@H]3O[C@H]1C[C@H](N)[C@H](O)[C@H](C)O1 [DOXORUBICIN]	76	76	42	61	59	63	52	51	73	72	41	71	69	10.5	11	9.01	14.5
